The species entered for experiment [1] is Rattus norvegicus. Nature of the experiment: Selectivity ratio of Ki for rat D2L dopamine receptor expressed in HEK293 cells to Ki for rat D3 dopamine receptor expressed in HEK293 cells. It is filed as cell-based.
The target in experiment [2] is T1, D(3) dopamine receptor (Homo sapiens, UniProt P35462). The experiment is described as follows: Agonist activity at human D3 dopamine receptor expressed in CHO cells by [35S]GTPgammaS binding assay relative to dopamine. It is filed as functional, cell-based. The method in brief:
(§1)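 [35S]GTPγS binding stimulated in CHO cells expressing human D2 or D3 receptors. […] The D2/D3 ratio is the ratio of the EC50 values. Values are means ± SEM of three to five experiments, each run in triplicate.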

The target in experiment [3] is T2, D(2) dopamine receptor (Homo sapiens, UniProt P14416). Nature of the experiment: Agonist activity at human D2 dopamine receptor expressed in CHO cells by [35S]GTPgammaS binding assay relative to dopamine. It is filed as functional, cell-based. Put shortly:
as §1

The next experiment is filed under the species Homo sapiens. Nature of the experiment: Selectivity ratio of EC50 for human D2 dopamine receptor expressed in CHO cells to EC50 for human D3 dopamine receptor expressed in CHO cells. It is filed as cell-based. Put shortly: as §1
Experiment [4] deals with T2, D(2) dopamine receptor. Nature of the experiment: Agonist activity at human D2 dopamine receptor expressed in CHO cells by [35S]GTPgammaS binding assay. It is filed as functional, cell-based. The method in brief: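 [35S]GTPγS binding stimulated in CHO cells expressing human D2 or D3 receptors. The D2/D3 ratio is the ratio of the EC50 values. Values are means ± SEM of three to five experiments, each run in triplicate.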

For experiment [5], the system named is Rattus norvegicus. The experiment is described as follows: Reversal of reserpine-induced hypolocomotion in Sprague-Dawley rat assessed as locomotor stimulation at 10 umol/kg, ip administered 18 hrs post reserpine challenge measured over 6 hrs. It is filed as functional, organism-based. The method in brief:
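Rats received reserpine 5 mg/kg s.c. The drug was given at 10 µmol/kg i.p. 18 h after reserpine. Horizontal activity (beam interruptions) was recorded in 30-min intervals and compared with reserpine-only controls. n=3 rats per value, mean ± SEM, one-way ANOVA.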

For experiment [6], the system named is PC-12. The experiment is described as follows: Neuroprotective activity against 6-OHDA induce toxicity in rat PC12 cells assessed as cell viability at 30 uM preincubated for 24 hrs followed by 6-OHDA addition for 24 hrs by MTT assay. It is filed as functional. Particulars: read-out: Activity. The method in brief:
(§2)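 PC12 cells were pretreated for 24 h across a concentration range (0.1-30 µM or 1-50 µM, depending on compound). A single dose of 75 µM 6-OHDA was then added for a further 24 h. Cell viability was measured by MTT assay.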

For experiment [7], the target named is Alpha-synuclein (Homo sapiens) (UniProt P37840). The experiment is described as follows: Inhibition of recombinant alphaSN (unknown origin) fibrillation at 120 uM after 6 days by ThT fluorescence assay. The method in brief:
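α-Synuclein was shaken for 6 days with or without the drug. Fibrillization was read by ThT fluorescence, normalized to α-synuclein shaken alone at day 6. Drugs were also tested alone in the ThT read-out. Values are means ± SEM of three independent experiments, compared by one-way ANOVA with Tukey post hoc test.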

Experiment [8] addresses T1, D(3) dopamine receptor. The experiment is described as follows: Agonist activity at human D3 dopamine receptor expressed in CHO cells by [35S]GTPgammaS binding assay. It is filed as functional, cell-based. (Binding of GTPγS marks nucleotide exchange on a G protein.)
Experiment [9] relates to PC-12. Nature of the experiment: Neuroprotective activity against 6-OHDA induce toxicity in rat PC12 cells assessed as cell viability preincubated for 24 hrs followed by 6-OHDA addition for 24 hrs by MTT assay. It is filed as functional, cell-based. Put shortly:
as §2
A general note: Tetrazolium dyes change colour on reduction, which living cells bring about.

The target in experiment [10] is D(3) dopamine receptor (Rattus norvegicus, UniProt P19020). Nature of the experiment: Displacement of [3H]spiperone from rat D3 dopamine receptor expressed in HEK293 cell membranes after 1 hr.
The target of experiment [11] is Alpha-synuclein (Homo sapiens) (UniProt P37840). The experiment is described as follows: Induction of recombinant alphaSN (unknown origin) fibrillation at 120 uM after 6 days by ThT fluorescence assay. The method in brief:
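Cell-free alpha-synuclein aggregation: SN shaken alone or co-incubated with each drug for 6 days. Fibrillization read by thioflavin T fluorescence and normalized to SN shaken alone for six days. Drugs were also run without SN to check for ThT interference. Means ± SEM of three independent experiments; one-way ANOVA with Tukey's post hoc test.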

Experiment [12] concerns the target D(2) dopamine receptor (Rattus norvegicus, UniProt P61169). Nature of the experiment: Displacement of [3H]spiperone from rat D2L dopamine receptor expressed in HEK293 cell membranes after 1 hr. (In general: Loss of bound radioactivity is the signal in a displacement assay; it reports binding, not function.)

Active and inactive are the calls of the source. No cut-off for these calls is given here.

T2 sequence (P14416 whole entry): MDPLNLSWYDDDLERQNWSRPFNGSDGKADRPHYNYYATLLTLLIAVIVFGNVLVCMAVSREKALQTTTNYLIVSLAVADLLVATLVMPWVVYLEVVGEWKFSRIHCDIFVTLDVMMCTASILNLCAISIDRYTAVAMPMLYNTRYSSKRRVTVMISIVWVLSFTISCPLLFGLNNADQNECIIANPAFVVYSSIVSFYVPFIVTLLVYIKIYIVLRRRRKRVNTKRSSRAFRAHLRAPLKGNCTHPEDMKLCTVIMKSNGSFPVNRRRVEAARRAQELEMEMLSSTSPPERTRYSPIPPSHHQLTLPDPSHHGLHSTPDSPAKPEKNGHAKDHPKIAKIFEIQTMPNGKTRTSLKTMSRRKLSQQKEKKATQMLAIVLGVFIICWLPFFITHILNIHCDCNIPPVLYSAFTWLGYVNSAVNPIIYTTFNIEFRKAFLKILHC
D(2) dopamine receptor (Rattus norvegicus, UniProt P61169), sequence (P61169 whole entry): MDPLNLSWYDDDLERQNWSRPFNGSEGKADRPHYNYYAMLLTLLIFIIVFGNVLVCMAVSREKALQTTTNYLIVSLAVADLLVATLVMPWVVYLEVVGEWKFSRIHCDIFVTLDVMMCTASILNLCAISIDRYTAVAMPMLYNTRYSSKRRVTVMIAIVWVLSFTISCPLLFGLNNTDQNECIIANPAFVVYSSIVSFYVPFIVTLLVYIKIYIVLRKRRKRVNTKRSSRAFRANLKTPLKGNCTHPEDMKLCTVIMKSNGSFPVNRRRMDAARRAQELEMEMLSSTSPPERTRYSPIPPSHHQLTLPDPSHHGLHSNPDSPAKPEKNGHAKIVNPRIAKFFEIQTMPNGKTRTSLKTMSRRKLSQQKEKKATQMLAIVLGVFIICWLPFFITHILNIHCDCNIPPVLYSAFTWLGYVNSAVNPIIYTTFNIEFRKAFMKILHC
T1 sequence (P35462 whole entry): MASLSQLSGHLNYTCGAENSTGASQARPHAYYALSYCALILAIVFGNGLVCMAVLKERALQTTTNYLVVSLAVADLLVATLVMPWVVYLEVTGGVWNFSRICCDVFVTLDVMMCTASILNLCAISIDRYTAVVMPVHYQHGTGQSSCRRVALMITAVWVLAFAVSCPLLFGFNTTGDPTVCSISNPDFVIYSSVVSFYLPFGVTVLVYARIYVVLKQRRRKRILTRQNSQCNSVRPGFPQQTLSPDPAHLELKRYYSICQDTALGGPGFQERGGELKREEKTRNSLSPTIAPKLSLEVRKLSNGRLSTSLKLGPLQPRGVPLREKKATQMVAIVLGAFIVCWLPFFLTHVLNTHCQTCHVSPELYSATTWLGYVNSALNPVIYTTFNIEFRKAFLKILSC
D(3) dopamine receptor (Rattus norvegicus, UniProt P19020), sequence (P19020 whole entry): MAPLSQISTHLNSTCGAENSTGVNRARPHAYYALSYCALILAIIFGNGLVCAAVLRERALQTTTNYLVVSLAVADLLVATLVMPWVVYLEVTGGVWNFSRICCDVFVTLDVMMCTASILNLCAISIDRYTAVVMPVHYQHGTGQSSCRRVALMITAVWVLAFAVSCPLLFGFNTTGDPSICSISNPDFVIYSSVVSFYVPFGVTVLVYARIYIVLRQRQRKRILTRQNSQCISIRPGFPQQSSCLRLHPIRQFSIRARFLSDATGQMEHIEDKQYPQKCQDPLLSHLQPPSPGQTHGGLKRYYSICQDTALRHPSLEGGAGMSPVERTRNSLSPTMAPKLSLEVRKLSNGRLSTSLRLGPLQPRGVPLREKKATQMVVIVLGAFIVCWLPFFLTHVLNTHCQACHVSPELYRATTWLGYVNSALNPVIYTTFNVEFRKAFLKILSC

For `CCCN(CCCc1ccc(O)c(OC)c1)C1CCc2nc(N)sc2C1` (racemic), in the experiment filed under Rattus norvegicus [1], the Ratio Ki amounted to 153.

As a reminder, the Emax is the size of the effect at its maximum, as opposed to the concentration needed. What is called EC50 is the midpoint of the concentration-response curve. A high value points to a need for much substance. For the molecule `CCCN(CCCCCc1ccc(O)c(O)c1)[C@H]1CCc2nc(N)sc2C1`, the Ratio Ki in the experiment listed under Rattus norvegicus [1] was 46. For the same molecule, the Emax at D(3) dopamine receptor [2] came out at 83.4%; at D(2) dopamine receptor [3], 97.4%. In addition, the Ratio EC50 in the experiment filed under Homo sapiens came to 8.74. Besides, the results for the EC50 at D(2) dopamine receptor [4] and at D(3) dopamine receptor [8] were 22.9 nM and 2.62 nM, respectively. In addition, the result in the experiment on Rattus norvegicus [5] was Active. Besides, the viability at 30 µM in the experiment on PC-12 [6] was in the range of 18 to 25%. The inhibition entry in [7] is “Active”. For the same molecule, the Activity entry in the experiment with PC-12 [9] is “Dose-dependent effect”.

For orientation: Ki means a measure of affinity in units of concentration, obtained from inhibition or displacement. In the case of `CCCN(CCCCCc1ccc(O)c(OC)c1)C1CCc2nc(N)sc2C1` (racemic), the affinity on D(3) dopamine receptor [10], expressed as Ki, was 3.62 nM. Also, the Ratio Ki in the experiment listed under Rattus norvegicus [1] came to 48.

With `CCCN[C@H]1CCc2nc(N)sc2C1`, the result in experiment [11] was Active.

On to `CCCN(CCCCCCc1ccc(O)c(OC)c1)C1CCc2nc(N)sc2C1` (racemic), for which the Ki at D(3) dopamine receptor [10] was 0.675 nM; at D(2) dopamine receptor [12], 58.5 nM. The Ratio Ki in the experiment filed under Rattus norvegicus [1] was found to be 87.

In the case of `CCCN(CCC/C=C/c1ccc(O)c(OC)c1)[C@H]1CCc2nc(N)sc2C1`, the values for the Ki on D(3) dopamine receptor [10] and at D(2) dopamine receptor [12] were 22.3 nM and 123 nM, respectively. Moreover, the Ratio Ki in the experiment listed under Rattus norvegicus [1] worked out at 6. Moreover, the results for the Emax at D(3) dopamine receptor [2] and on D(2) dopamine receptor [3] were 87.5% and 84.3%, respectively. Besides, the Ratio EC50 in the experiment listed under Homo sapiens worked out at 1.85. In addition, the EC50 at D(2) dopamine receptor [4] came to 37.7 nM; on D(3) dopamine receptor [8], 20.4 nM. Also, the viability at 30 µM with PC-12 [6] lay within 18 to 25%. Moreover, the Activity result in the experiment on PC-12 [9] is “Dose-dependent effect”.

`CCCN(CCCCCc1ccc(O)c(O)c1)C1CCc2nc(N)sc2C1` (racemic): the Ratio Ki in the experiment filed under Rattus norvegicus [1] came out at 45.

Consider `CCCN(CCC)C1CCc2c(O)cccc2C1` (configuration not stated), for which the outcome in experiment [11] was Active.

In the case of `CCCN(C/C=C/c1ccc(O)c(OC)c1)C1CCc2nc(N)sc2C1` (configuration not stated), the Ratio Ki in the experiment listed under Rattus norvegicus [1] was determined as 119.

Regarding `CCCN(CCCCCc1ccc(O)c(OC)c1)[C@H]1CCc2nc(N)sc2C1`, the Ratio Ki in the experiment filed under Rattus norvegicus [1] is 43. Moreover, the figures for the maximum response (Emax) on D(3) dopamine receptor [2] and at D(2) dopamine receptor [3] were 94.4% and 96.2%, respectively. In addition, the Ratio EC50 in the experiment listed under Homo sapiens is 2.68. Besides, the EC50 is 2.09 nM at D(2) dopamine receptor [4] and 0.78 nM on D(3) dopamine receptor [8].

For `CCCN(CCC/C=C/c1ccc(O)c(OC)c1)C1CCc2nc(N)sc2C1` (racemic), the Ki stood at 4.24 nM at D(3) dopamine receptor [10] and 150 nM on D(2) dopamine receptor [12]. Also, the Ratio Ki in the experiment filed under Rattus norvegicus [1] stood at 35.

In the case of `CCCN(CCCCCc1ccc(O)c(O)c1)[C@H]1CCc2c(O)cccc2C1`, the Ki was found to be 0.493 nM on D(3) dopamine receptor [10] and 4.67 nM at D(2) dopamine receptor [12]. Moreover, in the experiment listed under Rattus norvegicus [1], the Ratio Ki was 9. The Emax at D(3) dopamine receptor [2] was 90.9%; on D(2) dopamine receptor [3] it was 88.8%. Besides, in the experiment listed under Homo sapiens, the Ratio EC50 was found to be 0.82. For the same molecule, the EC50 at D(2) dopamine receptor [4] is 0.27 nM; on D(3) dopamine receptor [8] it was 0.33 nM. The viability at 30 µM in the experiment with PC-12 [6] lay in the range of 18 to 25%. The inhibition result in experiment [7] was “Active”. The Activity result in the experiment with PC-12 [9] was “Dose-dependent effect”.

On to `CCCN(CCCCCc1cc(O)ccc1O)[C@H]1CCc2nc(N)sc2C1`, for which, on D(3) dopamine receptor [10], the Ki came to 0.78 nM. The Emax on D(3) dopamine receptor [2] worked out at 90.9%; at D(2) dopamine receptor [3], 88%. The EC50 was found to be 9.3 nM on D(2) dopamine receptor [4] and 1.22 nM at D(3) dopamine receptor [8].

For `CCCN(CCC)CCc1cccc2c1CC(=O)N2`, the result in the experiment on Rattus norvegicus [5] was Active.

With `CCCN(CCC/C=C\c1ccc(O)c(OC)c1)C1CCc2nc(N)sc2C1` (racemic), in the experiment listed under Rattus norvegicus [1], the Ratio Ki was found to be 10.

The values are drawn from ChEMBL document CHEMBL4428089 (Bioorg Med Chem, 2016).
